Activity calls are given as the source filed them. The calls are words filed in the database; no cut-off is given here.

The text below walks through data of ChEMBL document CHEMBL1122464 (J Med Chem, 1983).

The nature of data set [1]: Acid dissociation constant was determined. Type of data set: ADME. Put shortly:
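Acridine pKa measured spectrophotometrically in 20% aqueous DMF. Values in parentheses were not measured directly: they were obtained by subtracting 0.25 pKa unit from values determined for the corresponding de-1'-NHSO2CH3 derivatives.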

The nature of data set [2]: Half life of the drug was determined in the presence of 2-mercaptoethanol. The following applies: solution containing 2-mercaptoethanol. The data set is classed as ADME.
The test system of data set [3] is P388. Description: Percent increase in the life span of treated mice over a group of control mice injected with p388 tumor alone when administered intraperitoneally (>500) as a solution in 0.1 mL of 30%,v/v, ethanol/water; Inactive. Type of data set: functional. Conditions: Mus musculus.
Data set [4] in a line: Chromatographic measure of drug lipophilicity. Type of data set: physicochemical.
For data set [5], the system named is L1210. Kind of data set: Reduce in the cell count when drug added to the murine L1210 leukemia cell cultures for 70 h. Conditions: Mus musculus, L1210, 70 h; read-out: ID50 (the source's name). The data set is classed as functional.
Data set [6] concerns P388. Description: Optimal dose administered intraperitoneally in. Type of data set: functional, Mus musculus.
Data set [7] has as its system P388. Kind of data set: Percent increase in the life span of treated mice over a group of control mice injected with p388 tumor alone when administered intraperitoneally (9) as a solution in 0.1 mL of 30%,v/v, ethanol/water. The data set is classed as functional, Mus musculus.
Data set [8] has as its system Nucleic Acid. Kind of data set: Binding constant to poly (dA-dT) was determined in calf thymus DNA by a fluorometric method. Type of data set: functional.

With `Cc1cc(NS(C)(=O)=O)cc(C)c1Nc1c2ccccc2nc2ccccc12`, the pKa (usually the negative logarithm of the acid dissociation constant) in data set [1] is 7.6. Also, the half-life (in general, how long it takes for the measured level to halve) in data set [2] is more than 70 min. In addition, the ILS (in general, how much longer treated animals lived than controls) in data set [3] was “inactive”. In data set [4], the Rm came out at 0.41. For the same compound, the IC50 in data set [5] is more than 10000 nM.

As to `CS(=O)(=O)Nc1ccc(Nc2c3ccccc3nc3ccccc23)cc1`, in data set [2], the half-life came out at 0.92 min. Besides, the OD in data set [6] stood at 66 mg/kg/day. Besides, the Rm in data set [4] is recorded as 0. Also, in data set [5], the IC50 turned out to be 35 nM.

`COc1cc(NS(C)(=O)=O)ccc1Nc1c2ccccc2nc2ccccc12` [AMSACRINE] came in with an ILS in data set [7] of 111%. Also, the half-life in data set [2] stood at 1.8 min. In addition, the K in data set [8] stood at 290000 M⁻¹. Further, the Rm in data set [4] turned out to be 0.18.

In data set [1], `COc1cc(NS(C)(=O)=O)cc(OC)c1Nc1c2ccccc2nc2ccccc12` came in with a pKa of 7.63. Further, in data set [2], the half-life was more than 70 min. The ILS result in data set [3] is “inactive”. In addition, the Rm in data set [4] worked out at 0.36. In data set [5], the IC50 worked out at 4900 nM.

On to `Cc1cc(NS(C)(=O)=O)ccc1Nc1c2ccccc2nc2ccccc12`, for which the half-life in data set [2] came to 54 min. Further, the K in data set [8] came to 380000 M⁻¹. In data set [4], this compound came in with a Rm of 0.15. Also, in data set [5], the IC50 was 100 nM.
